Numbering of substitutions follows the chain as printed.
Experiments:
PIN8 N117A = biological target: T1, PIN8 N117A (Arabidopsis thaliana, UniProt Q9LFP6, N117A); test: SSM electrophysiology peak current response, PIN8 N117A proteoliposomes; type: biochemical; settings: 100 μM or 2 mM substrate, relative to WT
T1 sequence (Q9LFP6 1-367 N117A): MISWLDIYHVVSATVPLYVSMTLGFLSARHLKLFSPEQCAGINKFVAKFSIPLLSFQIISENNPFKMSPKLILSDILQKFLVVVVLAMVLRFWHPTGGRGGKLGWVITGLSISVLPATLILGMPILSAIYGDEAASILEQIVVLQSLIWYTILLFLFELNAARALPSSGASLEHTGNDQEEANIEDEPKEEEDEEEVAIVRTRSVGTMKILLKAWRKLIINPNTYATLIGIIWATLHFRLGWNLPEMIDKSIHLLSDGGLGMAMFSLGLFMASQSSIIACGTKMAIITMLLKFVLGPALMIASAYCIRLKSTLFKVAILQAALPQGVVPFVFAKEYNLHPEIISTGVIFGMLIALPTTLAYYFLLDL
Procedure, shortened: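 The N117A point mutant of PIN8 was made by site-directed mutagenesis. It was reconstituted in proteoliposomes in Ca2+-free Ringer pH 7.4 and immobilised on SSM sensors. Peak currents were recorded after a single solution exchange to 100 μM or 2 mM substrate and expressed relative to wild type. Mean ± s.e.m., n = 3 sensors; one-way ANOVA.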

PIN8 [1] = biological target: T2, PIN8 (Arabidopsis thaliana, UniProt Q9LFP6); test: Xenopus oocyte efflux assay, PIN8; type: cell-based; settings: PIN8 in oocytes, NPA-sensitive, internal concentration 1 µM
T2 sequence (Q9LFP6 1-367): T1 sequence (Q9LFP6 1-367 N117A) with A117N
Procedure, shortened: (§1)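 Xenopus oocytes received 150 ng PIN8 or PIN3 cRNA; PIN3 was given with or without 75 ng PID kinase cRNA. [3H]-IAA or [3H]-2,4-D was injected to an internal 1 µM, ± 10 μM NPA internally. Residual radioactivity per oocyte was counted by scintillation over a time course (10 oocytes per point) and set against the initial 100%. %/min rates came from linear regression; each replicate used a different female.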

PIN8 S55A/S146A = biological target: T3, PIN8 S55A/S146A (Arabidopsis thaliana, UniProt Q9LFP6, S146A/S55A); test: SSM electrophysiology peak current response, PIN8 S55A/S146A proteoliposomes; type: biochemical; settings: for Imax: PIN8 S55A/S146A
T3 sequence (Q9LFP6 1-367 S55A/S146A): T1 sequence (Q9LFP6 1-367 N117A) with S55A, A117N, S146A

[2] = tested on: A. thaliana stem segments (wild type and pin1 mutants); test: Arabidopsis stem segment transport assay; parameters: species or system Arabidopsis thaliana
Procedure, shortened: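 Stem sections (2 cm) were cut above the rosette of 5-week-old Col-0 or pin1 plants. They were inverted into buffer (500 pM IAA, 1% sucrose, 5 mM MES pH 5.5) ± 100 μM NPA for 2 h. They were then moved to buffer with 417 nM [3H]-IAA or [3H]-2,4-D ± NPA for 2 h. Three 5 mm segments were dissected and counted by liquid scintillation.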

A. thaliana PIN3 = test: Xenopus oocyte efflux assay, PIN3 with PID kinase; type: cell-based, Arabidopsis thaliana; settings: PIN3 with PID kinase in oocytes, NPA-sensitive, internal concentration 1 µM
Procedure, shortened: as §1

PIN8 Y150A = biological target: T4, PIN8 Y150A (Arabidopsis thaliana, UniProt Q9LFP6, Y150A); test: SSM electrophysiology peak current response, PIN8 Y150A proteoliposomes; type: biochemical; settings: for Imax: PIN8 Y150A
T4 sequence (Q9LFP6 1-367 Y150A): T1 sequence (Q9LFP6 1-367 N117A) with A117N, Y150A

PIN8 [3] = biological target: T2, PIN8; test: KD of substrate binding by competition with NPA binding current; settings: KD relative to IAA
Procedure, shortened: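 Purified PIN8 (LMNG) was reconstituted at LPR 10 into soy polar lipid/POPC liposomes in Ca2+-free Ringer pH 7.4 and adsorbed on SSM sensors. Current from 100 µM NPA was recorded with test compound at 0–1000 µM in both activating and non-activating solutions (3 s single exchange). KD was taken as the half-maximal point of a one-site fit of peak current inhibition. n = 3 sensors, 3 technical replicates each.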

PIN8 [4] = biological target: T2, PIN8; settings: read-out: KD of IAA binding by PIN8, previously described; cited from earlier work

Row | effect of S55A/S146A double mutation on affinity (PIN8 S55A/S146A; PIN8 S55A/S146A vs WT) | Structure (SMILES) | current response with N117A mutation (PIN8 N117A) | 2,4-D export transport rate relative to that determined for IAA (PIN8 [1]) | EC50 (PIN8 S55A/S146A) [µM] | Imax (PIN8 S55A/S146A) [nA] | transport in pin1 mutants ([2]; pin1 mutant stem segments) | transport lower than IAA transport ([2]; wildtype plants, stem segments) | 2,4-D export rate relative to the IAA transport rate (A. thaliana PIN3) | EC50 (PIN8 Y150A) [mM] | Imax (PIN8 Y150A) [nA] | affinity lower compared to IAA (PIN8 [3]) | Kd (PIN8 [4]) [µM]
1 | – | O=C(O)COc1ccc(Cl)cc1Cl [2,4-D, 2,4-dichlorophenoxyacetic acid] | abolishes the current response | about half | 38 ± 6 | 9 ± 2 | completely abolished | about 20 fold | about half | 0.684 ± 0.256 | 5 ± 1 | – | –
2 | – | O=C(O)COc1ccc(Cl)cc1 [4-CPA, 4-chlorophenoxyacetic acid] | abolishes the current response | – | 81 ± 3 | 11 ± 0.9 | – | – | – | 2.62 ± 0.263 | 5 ± 0.4 | ~ 8 fold | –
3 | no effect | O=C(O)Cc1c[nH]c2ccccc12 [IAA, indole-3-acetic acid] | – | – | 341 ± 128 | 7 ± 2 | – | – | – | 1.21 ± 0.298 | 4 ± 0.3 | – | 40 ± 15
